# Assay outcomes: PubChem BioAssay, several laboratories
# In the library only some 1.5% were active in any assay of this set; here they are far more common.
# NR2E3 ag-1 = human photoreceptor-specific nuclear receptor agonism; CHO-S Gal4-NCOR/VP16-NR2E3 two-hybrid, luciferase; inhibition of corepressor binding, % at 3.98 µM; actives 0.35% (n = 360,000); AID 602229;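 active means inhibition above the mean of all tested compounds plus 3 SD, cut at about 70% in these data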;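 further: higher means lower luciferase signal from less NR2E3 corepressor binding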
# NR1D1 modulator = modulates human Rev-erb alpha binding to DNA. Rev-erbα–FITC-DNA binding, fluorescence polarization, 90 min. AID 1259318. actives 0.79% (n = 370,000). P20393. activity, % at 10 µM;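 active means activity above about 14%, limit read from the data; passing the limit was not always enough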
# Target sequence (P20393 whole entry, looked up): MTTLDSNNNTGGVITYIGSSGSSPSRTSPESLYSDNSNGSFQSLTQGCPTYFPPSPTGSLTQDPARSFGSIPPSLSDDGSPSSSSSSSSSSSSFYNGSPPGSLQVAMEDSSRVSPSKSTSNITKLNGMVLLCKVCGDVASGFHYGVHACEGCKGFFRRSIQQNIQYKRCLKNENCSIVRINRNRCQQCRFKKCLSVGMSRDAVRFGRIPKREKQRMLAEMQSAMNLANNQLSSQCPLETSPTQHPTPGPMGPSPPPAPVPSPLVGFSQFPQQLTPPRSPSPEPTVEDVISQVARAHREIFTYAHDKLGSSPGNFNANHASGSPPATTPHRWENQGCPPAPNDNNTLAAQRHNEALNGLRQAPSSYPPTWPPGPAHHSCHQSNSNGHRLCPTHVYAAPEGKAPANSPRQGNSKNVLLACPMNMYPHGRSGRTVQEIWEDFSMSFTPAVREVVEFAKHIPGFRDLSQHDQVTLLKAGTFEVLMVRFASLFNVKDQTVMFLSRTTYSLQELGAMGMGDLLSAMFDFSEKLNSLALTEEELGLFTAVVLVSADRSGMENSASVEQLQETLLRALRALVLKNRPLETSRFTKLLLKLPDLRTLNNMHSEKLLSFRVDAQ
# PG9 Ab binder = small molecules binding HIV-1 gp120 antibody PG9 | TR-FRET gp120-PG9 antibody binding | inhibition, % at 6.7 µM | actives 0.43% (n = 360,000) | AID 624416; in the data active means inhibition above about 8.5%
# NR2E3 ag-2 = activates human photoreceptor nuclear receptor NR2E3; Q9Y5X4; GST-NR2E3/biotin-RetCOR TR-FRET, 1536-well; inhibition of corepressor binding, % at 4.78 µM; actives 0.12% (n = 320,000);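 active means percent inhibition above the cutoff of mean plus 3 SD of all tested compounds, set per screening campaign, cut at about 20% in these data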
#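 Material: NR2E3–RetCOR corepressor complex / Incubation: Compound–protein incubation for 5 h at 4 °C / Dosing: compound at 4.8 µM, single dose / Detection: time-resolved FRET / Benchmarks: high control biotin, low control 0.6% DMSO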
# NR2E3 ag conf = confirmation of human NR2E3 agonists. shares compounds with NR2E3 ag-1. actives 51% (n = 2,300). CHO-S mammalian two-hybrid NR2E3-NCOR, luciferase luminescence. AID 624378. inhibition, % at 3.98 µM;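 active means average inhibition above a cutoff equal to the mean inhibition of all tested compounds plus one SD, cut at about 70% in these data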
# VP16 counter = reduces GAL4-VP16 reporter signal in NR2E3 counterscreen. shares compounds with NR2E3 ag-1. CHO-S GAL4-VP16 luciferase reporter, luminescence. actives 29% (n = 2,300). inhibition, % at 3.98 µM. AID 624379;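 active means mean inhibition above a cutoff equal to the average over all tested compounds plus one standard deviation, cut at about 70% in these data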;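 further: luciferase from a UAS reporter driven by GAL4-VP16 transactivation; higher means less reporter light so more repression of VP16 activity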
# Hits are given with their value; – = inactive; · = no result shown.
SMILES,NR2E3 ag-1,NR1D1 modulator,PG9 Ab binder,NR2E3 ag-2,NR2E3 ag conf,VP16 counter
O=c1[nH]sc2ccccc12,75,–,–,·,–,–
COc1ccc(OC)c(S(=O)(=O)Nc2ccc(C(N)=O)cc2)c1,–,–,–,–,·,·
COc1ccc(/C=C/c2cc(C(F)(F)F)[nH]c(=O)n2)cc1OC,–,–,–,–,–,–
CCn1c2ccccc2c2cc(CN3CCN(S(=O)(=O)CC)CC3)ccc21,·,–,–,–,·,·
CCCCCOC(=O)c1[nH]c2c(c1C)C(=O)CC(c1ccco1)C2 (stereo not given),–,·,·,–,–,–
CC(C)(C)c1ccc(CC(=O)N2CCC2(C)C(=O)Nc2cnc3ccccc3c2)cc1 (stereo not given),–,–,–,·,–,–
O=C(C[C@@H]1CC[C@@H]2[C@H](COC[C@H](O)CN2Cc2cccc(C(F)(F)F)c2)O1)NCc1ccc(Cl)cc1,·,–,–,·,·,·
CCOC(=O)c1c2c(n(-c3ccc(OC)cc3)c1C)C(=O)C(=O)c1ccccc1-2,–,·,·,·,–,–
O=C(C=P(c1ccccc1)(c1ccccc1)c1ccccc1)c1ccccc1-c1ccccc1C(=O)C=P(c1ccccc1)(c1ccccc1)c1ccccc1,98,–,–,·,100,87
CC(C)Oc1cccc(-c2n[nH]c(=S)n2N=Cc2cccc([N+](=O)[O-])c2)c1,·,–,·,·,·,·
N#CCC[C@@H]1CC[C@]2(CCCN(Cc3ccc(Br)cc3)C2)O1,·,–,·,·,·,·
Cc1[nH]c2ccccc2c1CC#N,–,–,–,–,·,·
Cc1ccc(C(=O)CCC(=O)N2CCN(c3ccccc3O)CC2)cc1,–,–,–,–,–,–
CC(C)CC(=O)NC(=S)Nc1ccc(N2CCN(C(=O)c3cccs3)CC2)cc1,–,–,–,–,85,–
COC(=O)N1C[C@H](Oc2cccc3ccccc23)[C@H]2C[C@@H]1c1ccccc1O2,·,–,–,·,·,·
Cc1cccc(/C=C(\c2nc3ccccc3[nH]2)S(=O)(=O)c2ccccc2)c1,–,–,–,·,·,·
COc1ccc(-c2csc(NC(=O)c3ccccc3NS(=O)(=O)c3ccc(F)c(F)c3)n2)cc1,98.2,–,–,–,100.7,90.5
CSc1nc(C)c2c(n1)N(c1ccc(O)cc1)CC2,–,–,–,–,·,·
Cc1ccc(Cc2cnc(N3C(=N)SC(C)C3=O)s2)cc1 (stereo not given),101.5,–,–,–,100.6,–
C=CCN1C(=O)[C@@H](CC(=O)N2CCOCC2)[C@]2(C(=O)OC)CCCCC=C12,·,–,·,·,·,·
C#C[C@]1(O)CCC2C3CCc4cc(O)ccc4C3CC[C@@]21C (stereo not given in full),·,–,·,·,·,·
CCOc1ccc(-n2c(SCC(=O)Nc3ccccc3-c3ccccc3)nnc2-c2ccncc2)cc1,·,–,·,·,·,·
O=C(Nc1ccc(Br)cc1)c1cccc(S(=O)(=O)Nc2cnc3ccccc3c2)c1,84,–,–,–,98,86
CC(C)c1ccc(C(=O)Nc2cc(Cl)ccc2C(=O)O)cc1,·,–,·,·,·,·
COc1ccc(C(=O)CSc2nnc(-c3ccc(S(=O)(=O)N4CCOCC4)cc3)o2)cc1,–,–,–,–,·,·
SMILES,NR2E3 ag-1,NR1D1 modulator,PG9 Ab binder,NR2E3 ag-2,NR2E3 ag conf,VP16 counter
CCC(C)c1ccc(NC(=S)NCc2cccs2)cc1 (stereo not given),–,–,–,–,·,·
CCC(=O)c1ccc(OCC(O)Cn2c(C)nc3ccccc32)cc1 (stereo not given),–,–,–,–,–,–
COCC1CCN(C(=O)c2cc(COc3cccc4cnccc34)on2)CC1,90,–,–,–,72,–
O=c1c(Cl)c(N2CCN(c3ccc(F)cc3)CC2)cnn1C12CC3CC(CC(C3)C1)C2,–,–,–,–,71.0,–
CCCCNS(=O)(=O)/C=C/c1cc(C)ccc1CNC(=O)OC(C)(C)C,·,–,·,·,·,·
CCOC(=O)Cc1nc(N2CCCN(C(C)=O)CC2)c2c(C)c(C(=O)OCC)sc2n1,·,–,·,·,·,·
Cc1ccccc1C(=O)N(C)[C@H]1C[C@H]2c3[nH]c4c(-c5ccc6c(c5)OCO6)cccc4c3CCN2C[C@H]1[C@H](C)O,·,–,·,·,·,·
CC(=O)N1CCc2cc(S(=O)(=O)Nc3cccc(C(F)(F)F)c3)ccc21,–,–,–,–,–,–
CC(C)(C)c1ccc(C(=O)O/N=C(\N)c2ccccc2)cc1,81,–,–,–,78,74
Cc1cc(C)c(C#N)c(SCCS(=O)(=O)c2ccc(Cl)cc2)n1,–,–,–,–,·,·
O=C1NC(=O)C(=O)N1,–,–,–,–,·,·
Cc1nn(C)c(Cl)c1NC(=O)OCc1ccc(Cl)cc1Cl,–,–,–,–,91,–
Cc1occc1-c1nnc(SCC(=O)Nc2ccncc2)n1-c1ccccc1,·,–,·,·,·,·
CCC(c1nnnn1-c1ccc2c(c1)OCCO2)N1CCN(c2ccc(F)cc2)CC1 (stereo not given),–,·,·,·,–,–
CNc1snc(C)c1C(=O)OCC(=O)Nc1ccc(C)cc1F,–,–,–,·,–,–
COCCCNC(=O)C[C@H]1C[C@@]2(C(=O)OC)C(=C[C@H](C(C)(C)C)O[C@@H]2C)N(Cc2cccc3ccccc23)C1=O,·,–,·,·,·,·
COc1ccc(S[C@]2(C(=O)N3CCN(c4ncccn4)CC3)CC(=O)N[C@@H]2c2ccc(OC)cc2)cc1,·,–,·,·,·,·
CC(=O)c1ccc(NS(=O)(=O)c2ccc(CC(C)C)cc2)cc1,–,–,–,–,89.7,–
COc1cccc(CN[C@@H]2CC[C@@]34CCCN3C(=O)CCC[C@H]4C2)c1,·,–,·,·,·,·
COc1ccc(C(=O)Nc2cnn(Cc3ccc(Cl)cc3)c2)cc1OC,–,–,–,–,–,–
C=CCn1c(C)cc(C(=O)CSc2nc3ccccc3[nH]2)c1C,–,–,–,–,–,–
COc1cccc(NS(=O)(=O)c2ccc3c(c2)CCN3C(C)=O)c1,–,–,–,–,–,–
CCC(NC(=O)c1ccc2nc(Cc3ccc(OC)cc3)oc2c1)c1ccncc1 (stereo not given),–,–,–,–,83,–
O=C(c1cccc(-c2cncc3nccn23)c1)N1CCOCC1,–,–,–,·,·,·
C[C@H](Cc1cc2c(c(C(N)=O)c1)N(CCCO)CC2)NCCOc1ccccc1OCC(F)(F)F,·,–,·,·,·,·
SMILES,NR2E3 ag-1,NR1D1 modulator,PG9 Ab binder,NR2E3 ag-2,NR2E3 ag conf,VP16 counter
Cc1ccc(S(=O)(=O)N2O[C@@H](c3ccccc3)C[C@H]2CON2C(C)(C)CCCC2(C)C)cc1,·,–,·,·,·,·
Cc1ccc(C(=O)N2CCC(C(=O)c3ccc(F)cc3)CC2)cc1,–,–,–,·,·,·
CC(C)(C)C(=O)OC12CCCN(C1)/C(=C/c1ccncc1)C2 (stereo not given),·,–,·,·,·,·
Cc1cccc(-c2cccc3c4c([nH]c23)[C@@H]2C[C@H](N(C)C(=O)c3ccccc3C)[C@H]([C@H](C)O)C(=O)N2CC4)c1,·,–,·,·,·,·
Cc1ccc(-n2c(SCC(=O)O)nc3sc4c(c3c2=O)CC(C)(C)SC4)cc1,–,–,–,·,·,·
CC(C)(C)c1ccc(-n2ncc3c2CCCC3NC(=O)CN2CCCCC2=O)cc1 (stereo not given),–,–,–,–,–,–
Cc1cs/c(=N/C(=S)Nc2ccccc2)n1C,–,–,–,–,·,·
